TDP2 absorb = human TDP2 enzyme inhibitors, primary screen, biochemical, epi absorbance, recombinant enzyme; Tyrosyl-DNA phosphodiesterase 2 (Homo sapiens), O95551; inhibition, % at 12.8 µM; T5PNP hydrolysis, p-nitrophenol absorbance 415 nm; 0.34% of 370,000 active;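 active = inhibition above the mean of all tested compounds plus 3 SD, set per campaign, cut at about 25% in these data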
Target sequence (O95551 whole entry, looked up): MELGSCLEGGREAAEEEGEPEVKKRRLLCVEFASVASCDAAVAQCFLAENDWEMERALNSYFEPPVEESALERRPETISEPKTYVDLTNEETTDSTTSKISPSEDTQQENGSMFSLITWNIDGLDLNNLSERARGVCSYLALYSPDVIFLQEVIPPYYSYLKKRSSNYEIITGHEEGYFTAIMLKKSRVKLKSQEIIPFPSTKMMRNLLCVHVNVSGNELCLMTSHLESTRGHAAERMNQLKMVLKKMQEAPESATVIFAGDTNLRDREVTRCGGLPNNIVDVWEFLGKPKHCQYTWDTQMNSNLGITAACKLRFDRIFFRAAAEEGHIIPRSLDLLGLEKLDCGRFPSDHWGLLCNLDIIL
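Incubation: 2 h at 37 °C; Test system: recombinant human TDP2; Quantity: enzyme 120 nM; Read-out basis: percent inhibition; Medium: 50 mM Tris-HCl pH 7.5 with Mg2+, KCl, DTT, BSA; Repeats: single replicate; Compound: 12.8 µM single point, 1% DMSO; Signal: epi absorbance; Reagent: 5 mM T5PNP chromogenic substrate; Benchmarks: no-enzyme high, DMSO-plus-enzyme low.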
LEDGF integ inh = blockers of LEDGF/p75-dependent integrase strand transfer – biochemical, TR-FRET, high throughput, primary screen; AID 743269, 2014; inhibition, % at 3.7 µM; HIV-1 integrase (with human LEDGF/p75); 0.64% of 370,000 active; TR-FRET IN-LEDGF/p75 DNA integration, Eu/Cy5;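 active = inhibition above the screen-wide mean plus 3 SD, cut at about 13% in these data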;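 note: signal is the Cy5 over europium emission ratio at 671 and 618 nm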
UHRF1 MBD2 ctr = UHRF1 methylated DNA binding inhibitors, primary screen, counter-screen for MBD2 inhibitor project, biochemical, TR-FRET, human UHRF1, single concentration; UHRF1 binding to methylated oligo; 0.75% of 370,000 active; E3 ubiquitin-protein ligase UHRF1 (Homo sapiens), Q96T88; inhibition, % at 4.4 µM; in the data active = inhibition above about 21%;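 note: UHRF1 SRA domain binding a hemimethylated CpG hairpin DNA probe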
MBD2 DNA inh = inhibitors of MBD2 binding to methylated DNA, primary screen, biochemical, TR-FRET, DNA-binding domain, human; inhibition, % at 4.4 µM; Methyl-CpG-binding domain protein 2 (Homo sapiens), Q9UBB5; 0.31% of 370,000 active; MBD2 binding to methylated oligonucleotide; in the data active = inhibition above about 13%
Of the large screens only hits and unclear results are named; the others gave an inactive call. Hits are enriched below; roughly 1.6% of the tested compounds scored in any of these assays.

CCOC(=O)/C=C(\C)Sc1cc(O)c2ccccc2c1O	TDP2 absorb 58.5, LEDGF integ inh 28.9
S=c1nc(-c2ccccc2)[nH]c2ccc(Br)cc12	none
CN(C)c1ccc(Cc2cc3c(O)ccc(O)c3cc(Cc3ccc(N(C)C)cc3)c2=O)cc1	LEDGF integ inh 63.5, UHRF1 MBD2 ctr 51.3, MBD2 DNA inh 35.3
C[C@H](CCC(=O)O)[C@H]1CC[C@H]2[C@@H]3[C@@H](O)C[C@@H]4C[C@H](O)CC[C@]4(C)[C@H]3CC[C@]12C	none
Cn1cc(/C=C2\SC(=O)N(c3ccccc3)C2=O)c2ccccc21	none
Cc1csc(NC(=O)CSc2nc3[nH]c(=O)cc(O)c3s2)n1	none
O=C(CSc1nc2ccccc2n1CCc1ccccc1)c1ccc(O)c(O)c1	LEDGF integ inh 32.2, UHRF1 MBD2 ctr 57.5, MBD2 DNA inh 25.9
COc1ccc(-n2c(C)cc(C(=O)CCl)c2C)cc1	UHRF1 MBD2 ctr 23.6
Cc1cc(C)cc(NC(=O)Cn2c(-c3ccccc3Cl)nc3ccccc32)c1	UHRF1 MBD2 ctr 21.7
CC1CCN(Cc2nnnn2-c2ccc(Cl)cc2)CC1	none
N#Cc1cn(CC(=O)NCC2CCCO2)c2ccccc12 (stereo not given)	UHRF1 MBD2 ctr 22.7
CN(Cc1ccccc1)C(=O)CCS(=O)(=O)c1cc2c(cc1Cl)NC(=O)CO2	none
O=C(NC1CCCCC1)NC1CCN(C(=S)NCc2ccco2)CC1	none
O=[N+]([O-])c1ccc2c(c1)ncn2CCc1ccccc1	UHRF1 MBD2 ctr 26.3
COc1cc(CNc2ncn[nH]2)ccc1OCc1cccc(C)c1	none
Cc1ccccc1NC(=O)C1CCCN1S(=O)(=O)c1ccc2c(c1)n(C)c(=O)c(=O)n2C (stereo not given)	none
Cc1ccc(C)c(OCCn2nnc3ccccc32)c1	none
CC(C)(CNC(=O)c1ccc(S(=O)(=O)Nc2ccccc2F)cc1)N1CCOCC1	none
CC(=O)c1cccc(-c2ccc3c(c2)C(C)(Cc2ccccc2C#N)C(=O)N3)c1 (stereo not given)	none
COC(=O)C1=C(O)/C(=C\c2ccc(CNC(=O)C(=O)Nc3ccc(C)cc3)o2)N=C1C	none
CCOC(=O)C1=C(COC(=O)C2(C)CC2(Cl)Cl)NC(=O)NC1c1ccccc1 (stereo not given)	UHRF1 MBD2 ctr 29.3
CC(C)NC(=O)C1(C)CCN1C(=O)C/C=C/c1ccccc1 (stereo not given)	none
O=C1c2c(O)cc(O)cc2O[C@H](c2ccc(O)cc2)[C@H]1O	none
Cn1cccc1/C=N/NC(=O)c1ccc[n+]([O-])c1	UHRF1 MBD2 ctr 22.1
CC(C)(C)NC(=S)N/N=C/c1c(Cl)cccc1Cl	UHRF1 MBD2 ctr 36.0
COC(=O)c1ccccc1NC(=O)C1CC(=O)N(c2ccc(C)c(C)c2)C1 (stereo not given)	none
COc1ccc2[nH]c3nc(SC(C)C)nnc3c2c1	UHRF1 MBD2 ctr 54.2
CCc1ccc(NC(=O)C(=O)NCCN2CCN(S(=O)(=O)c3ccccc3)CC2)cc1	none
CC(Sc1ccccc1)C(=O)Nc1cccc(N(C)S(C)(=O)=O)c1 (stereo not given)	UHRF1 MBD2 ctr 23.1
O=C(O)c1cccc(N/N=C/c2cccc3ccccc23)c1	UHRF1 MBD2 ctr 41.6
Cc1ccc(N2C(=O)NC3(CCCCC3)C2=O)cc1	UHRF1 MBD2 ctr 23.5
CC(C)CCn1nnnc1C(c1ccc(F)cc1)N1CCC(C(N)=O)CC1 (stereo not given)	UHRF1 MBD2 ctr 21.7
Cc1ccc(-c2nc3c(c(=O)[nH]c(=O)n3Cc3ccccc3)n2Cc2ccccc2)o1	none
CC1CCCCC1NC(=S)Nc1ccc(SC(F)F)cc1 (stereo not given)	UHRF1 MBD2 ctr 37.9
COc1ccc(CC(=O)OCC(=O)NCc2ccc3c(c2)OCO3)cc1OC	none
Cn1cc(C(=O)c2cccc(Cl)c2Cl)cc1C(=O)O	none
COc1cccc(C(=O)OCC(=O)NC23CC4CC(CC(C4)C2)C3)c1	none
CCSc1nnc(CNc2ccc(F)cc2)n1CC1CCCO1 (stereo not given)	none
CC(=O)Oc1cc(C(=O)OCC(=O)NC23CC4CC(CC(C4)C2)C3)cc(OC(C)=O)c1OC(C)=O	LEDGF integ inh 43.6
Cc1cc(NC(=O)CSc2nc(CCC3CCCC3)nc3ccccc23)no1	none
Cc1ccc(NS(=O)(=O)c2cccs2)nc1	UHRF1 MBD2 ctr 30.1
CC(=O)NC(Cc1ccccc1C)C(=O)NC1CCN(c2c3c(nc4ncnn24)CCC3)CC1 (stereo not given)	UHRF1 MBD2 ctr 39.2
COc1ccc(-c2noc(CNC(=O)Nc3ccc(F)cc3)n2)cc1	UHRF1 MBD2 ctr 65.2
Cc1[nH]n(-c2ccccc2)c(=O)c1C=NCCc1ccccc1	none
